According to PubChem BioAssay AID623869 (Vanderbilt High Throughput Screening Facility, 2012):
In all, about 2,100 compounds went through this assay and about 75 (4%) were called active.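 The calls were made as follows: active = calcium fluorescence trace judged by eye to show a response, as agonist, enhancer of the glutamate response, or inhibitor; inactive = trace judged by eye to show no response.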 What follows is part of a selection rich in actives, with near analogues and random picks from the rest.

Biological target: Metabotropic glutamate receptor 8 (Rattus norvegicus) (UniProt P70579)
Assay: mGlu8-mediated intracellular calcium response modulators – cell-based, HEK293 rmGlu8, Gqi9 chimera, Fluo-4 calcium, counter-screen for GIRK activator project, confirmation (AID 623869)
Conditions: HEK293 rmGlu8/Gqi9 calcium flux, Fluo-4 fluorescence; glutamate at EC20 added after compound
Method in brief: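 Material: rat mGlu8 HEK-293 cells with transient Gqi9; medium: HEPES-buffered HBSS, pH 7.4; reagent: EC20 glutamate; dosing: one dose, 20 µM addition solution, 0.2% DMSO; incubation: compound 4 min before glutamate, then 2 min recording; measured by: Fluo-4 calcium fluorescence, 1 Hz; evaluation: F/F0 fluorescence traces judged visually for each well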

Metabotropic glutamate receptor 8 (Rattus norvegicus), sequence (P70579 whole entry, looked up): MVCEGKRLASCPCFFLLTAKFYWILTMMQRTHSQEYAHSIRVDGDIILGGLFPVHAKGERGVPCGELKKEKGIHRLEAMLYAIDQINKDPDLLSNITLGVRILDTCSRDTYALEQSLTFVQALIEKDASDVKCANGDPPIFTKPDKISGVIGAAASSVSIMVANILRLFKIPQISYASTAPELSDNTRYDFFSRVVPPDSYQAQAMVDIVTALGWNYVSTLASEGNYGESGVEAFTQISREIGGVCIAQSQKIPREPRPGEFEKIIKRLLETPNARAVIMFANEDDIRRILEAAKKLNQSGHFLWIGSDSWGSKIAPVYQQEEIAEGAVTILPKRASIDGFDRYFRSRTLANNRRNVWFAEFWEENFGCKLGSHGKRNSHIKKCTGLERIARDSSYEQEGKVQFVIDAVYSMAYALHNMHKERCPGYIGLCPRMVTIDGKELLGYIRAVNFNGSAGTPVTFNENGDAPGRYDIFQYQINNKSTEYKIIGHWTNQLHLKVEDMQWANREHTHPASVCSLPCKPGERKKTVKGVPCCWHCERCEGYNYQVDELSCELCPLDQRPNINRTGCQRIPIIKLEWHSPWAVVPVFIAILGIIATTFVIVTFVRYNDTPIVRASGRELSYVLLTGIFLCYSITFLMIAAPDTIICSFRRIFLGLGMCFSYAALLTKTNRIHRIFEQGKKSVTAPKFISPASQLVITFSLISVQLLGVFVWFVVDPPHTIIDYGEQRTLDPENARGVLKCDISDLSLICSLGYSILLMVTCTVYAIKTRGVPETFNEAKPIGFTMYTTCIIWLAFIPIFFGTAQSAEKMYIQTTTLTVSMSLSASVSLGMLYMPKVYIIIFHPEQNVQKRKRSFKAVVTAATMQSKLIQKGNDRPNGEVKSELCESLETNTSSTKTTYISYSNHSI

Compound | outcome
O=S(=O)(Nc1nc(-c2sccc2Cl)cs1)c1cc(Cl)ccc1Cl | active; -1
CCCc1ccc(C(=O)N2CCN(c3ccccc3OCC)CC2)cc1 | inactive; 0
Cc1ccc(C(=O)NNC(=S)NC(=O)COc2ccccc2)cc1 | active; 1
C=CCn1c(=S)[nH]c2ccc(Br)cc2c1=O | inactive; 0
O=C(NC(=S)N1CCc2ccccc21)c1ccccc1Br | inactive; 0
Cc1ccccc1NC(=S)NC(=O)CCc1ccccc1 | inactive; 0
Cc1ccccc1OCC(=O)NNC(=S)NC(=O)c1ccco1 | active; 1
COc1cccc(-n2c(SCC(=O)NCCC3=CCCCC3)nc3n[nH]c(C)c3c2=N)c1 | inactive; 0
O=C(Nc1nncs1)c1ccccc1NS(=O)(=O)c1cccs1 | inactive; 0
CCOc1cc(-c2noc(-c3cccnc3)n2)ccc1OC | inactive; 0
O=C(NC(=S)NNC(=O)c1cccs1)c1ccc(Br)o1 | active; 1
CCCCCC(=O)NC(=S)NNC(=O)c1ccc([N+](=O)[O-])cc1 | active; 1
CCOC(=O)c1c(NS(=O)(=O)c2ccc(Br)cc2)sc2c1CCC2 | inactive; 0
Cc1ccc2c(c1)NC(=O)CC(c1ccccc1)=N2 | active; 2
Cc1ccc(C(=O)NNC(=S)NC(=O)c2ccc(Cl)cc2Cl)cc1 | inactive; 4
CCCN(CCC)CCCNC(=O)c1cc2c(=O)n(C)c3ccccc3c2n1C | inactive; 0
CN(C(=O)CSC1=Nc2ccccc2C2=NC(c3ccccc3)C(=O)N12)C1CCCCC1 (stereo not drawn) | inactive; 0
Cc1ccccc1C(=O)Nc1ccccc1C(=O)N/N=C\c1ccco1 | inactive; 0
Cc1ccc(-n2ncc3c(SCc4ccccc4)ncnc32)cc1 | inactive; 0
CCOC(=O)c1c(NS(=O)(=O)Cc2ccccc2)sc2c1CCCC2 | inactive; 0
O=c1c2ccc(Cl)cc2nc(-c2cccc(C(F)(F)F)c2)n1O | inactive; 3
O=C(Nc1ccccc1)c1ccccc1NS(=O)(=O)c1ccc(Cl)s1 | active; 1

Compound | outcome
CCCc1ccc(OCC(=O)NNC(=S)NC(=O)c2ccco2)cc1 | inactive; 3
CCCN(CC1CC1)C(=S)Nc1ccc(Oc2ccccc2)cc1 | inactive; 0
COc1ccc(C(=O)NC(=S)NNC(=O)CCc2ccccc2)cc1 | active; 1
O=C(c1ccco1)N1CCN(C(=O)c2cnn3c2NC(c2cccs2)CC3C(F)(F)F)CC1 (stereo not drawn) | inactive; 0
CC(=O)Nc1ccc(SCC(=O)c2cc(C)n(-c3ccccc3F)c2C)cc1 | active; 2
CCC(C)(C)NC(=O)C(c1ccc(F)cc1)N(Cc1ccco1)C(=O)c1cnccn1 (stereo not drawn) | inactive; 0
Cc1cccc(NC(=O)NC(=S)NC(=O)c2ccccc2)c1 | inactive; 0
Cc1ccc(NC(=S)NNc2ncc(C(F)(F)F)cc2Cl)c(C)c1 | inactive; 0
O=C(NC(=S)N1CCN(c2ccc(C(F)(F)F)cc2[N+](=O)[O-])CC1)c1cccs1 | inactive; 0
Cc1ccc(-c2csc3nc[nH]c(=S)c23)cc1C | inactive; 0
Cc1ccccc1C(=O)NNC(=S)NC(=O)c1ccc(Cl)cc1Cl | active; 1
CC(C)C(=O)Nc1ccccc1N1CCN(C(=O)c2ccccc2)CC1 | inactive; 0
O=C(NC(=S)Nc1ccc(Oc2ccc(Cl)cc2)cc1)c1ccccc1 | inactive; 0
O=c1c2ccccc2[nH]c(=S)n1CCN1CCN(Cc2ccccc2)CC1 | inactive; 0
CC(C)CNC(=S)NC(=O)c1ccccc1Cl | inactive; 0
CCCc1nnc2n1N=C(c1ccc(OC)c(OC)c1)CS2 | active; 2
O=C(NC(=S)Nc1ccccc1N1CCOCC1)c1ccco1 | inactive; 0
COc1cc(/C=C2/SC(=S)NC2=O)ccc1OS(=O)(=O)c1ccc(C)cc1 | inactive; 0
Cc1cc(C)c2nc(SCC(=O)NCCC3=CCCCC3)cc(C)c2c1 | inactive; 0
Cc1cc(C)n(-c2nnc(C)n2/N=C/c2ccccc2OCc2ccccc2Cl)n1 | inactive; 0
Cn1c(N2CCCC2)nc2c1c(=O)n(Cc1ccc(Cl)cc1)c(=O)n2C | active; 2
CCC(C)n1c(=S)[nH]c2c(sc3ccc([N+](=O)[O-])cc32)c1=O (stereo not drawn) | inactive; 4

Compound | outcome
COc1cc(/C=C2\SC(=S)NC2=O)ccc1OS(=O)(=O)c1ccccc1 | active; 2
COc1ccccc1C(=O)NNC(=S)NC(=O)c1sc2ccccc2c1Cl | active; 1
O=C(NNC(=O)c1sccc1-n1cccc1)c1ccc(Cl)cc1 | inactive; 0
O=C(NC(Nc1nc2ccc([N+](=O)[O-])cc2s1)(C(F)(F)F)C(F)(F)F)c1ccccc1 | inactive; 4
COC(=O)c1ccccc1NC(=S)NC(=O)c1ccccc1 | inactive; 0
S=c1[nH]nc(-c2ccccn2)n1/N=C/c1ccc(Br)s1 | inactive; 0
COc1ccc(/C=C2\SC(=O)NC2=S)cc1OC | active; 2
CC(=O)c1c(C)[nH]c(C(=O)CSc2ncnc3sc(-c4ccccc4)cc23)c1C | inactive; 0
Oc1c(C=NCc2ccncc2)sc2ccccc12 | active; 2
COc1ccc(N2CCN(c3nc4c(c(=O)n(C)c(=O)n4C)n3Cc3ccccc3)CC2)cc1 | inactive; 0
Cc1ccc(C(=O)NC(=S)Nc2ccccc2C(F)(F)F)cc1 | inactive; 0
CCCc1cc(-c2n[nH]c(=S)n2CC(C)C)cs1 | inactive; 0
CCC1(c2ccc(Cl)cc2)NC(=S)N(c2ccccc2)N1 (stereo not drawn) | inactive; 0
O=C1CC(C(F)(F)C(F)(F)C(F)(F)F)=Nc2ccccc2N1 | inactive; 0
COc1ccc(C)cc1NC(=O)C(=O)NNC(=O)c1ccco1 | inactive; 0
O=C(CNC(=S)NC(=O)c1cccs1)c1ccccc1 | inactive; 0
O=c1c2cc(Cl)ccc2[nH]c(=S)n1Cc1ccco1 | inactive; 0
CCOc1ccc(-c2nnc(NC(=O)c3ccc(OCC(C)C)c(OC)c3)o2)cc1 | inactive; 0
Cc1cccc(C(=O)NNC(=O)C(=O)NC(C)(C)C)c1 | inactive; 0
Cc1ccnc(NC(=S)NC(=O)c2cccs2)c1 | inactive; 0
S=C(Nc1ccc(Cl)cc1)c1nc2ccccc2[nH]1 | inactive; 0
COc1cc(/C=C(\C#N)C(=O)Nc2cccnc2)ccc1OC(C)C | active; 2

Compound | outcome
CC(C)c1nc(N2CCOCC2)c(C#N)c2c1CCCC2 | inactive; 0
Cc1ccccc1C(=O)NNC(=O)C(=O)Nc1cccc(Cl)c1C | inactive; 0
COc1ccc(-c2nnc3sc(C4CCCCC4)nn23)cc1OC | active; 2
O=C(NC(=S)Nc1nc2c(s1)CCCC2)c1ccccc1 | inactive; 0
COC(=O)c1ccc(CSc2nnc(Nc3ccccc3OC)s2)o1 | inactive; 0
CCOC(=O)c1ccc(NC(=S)NC2CCCC2)cc1 | inactive; 4
C/C(=N\NC(=O)c1ccc(Cl)cc1)c1ccc(Br)s1 | inactive; 0
Cc1ccc(C(=O)NNc2nc3ccccc3nc2C(F)(F)F)cc1 | inactive; 0
Cc1cc(NC(=O)Nc2ccccc2)n(-c2ccccc2)n1 | inactive; 0
CCc1ccc(NC(=S)NNC(=O)c2ccccc2OC(F)F)cc1 | inactive; 0
CNc1nc(Cl)nc(NC(C)(C)C)n1 | active; 2
Cc1ccc(C(=O)Nc2nc(-c3ccccc3)c(-c3ccccc3)o2)cc1 | inactive; 0
C=CCN(CC=C)C(=S)NC(=O)/C=C/c1ccc(C)cc1 | inactive; 0
O=C(NC(=S)Nc1ccccc1Cl)c1csnn1 | inactive; 0
CCc1cc(C(=O)NNC(=S)Nc2cc(C)ccc2C)cs1 | inactive; 0
Cc1sc2ncnc(SCc3ccco3)c2c1C | inactive; 0
O=C(N/N=C1/C(=O)c2cccc3cccc1c23)c1ccc(Cl)cc1 | inactive; 0
Cc1cc(NC(=O)CSc2nc3ccccc3c(=O)n2Cc2ccccc2)no1 | inactive; 0
CC(C)NC(=S)NC(=O)c1ccc(Cl)cc1Cl | inactive; 0
CCC(=O)N1CCN(c2ccccc2NC(=O)COc2cccc(C)c2)CC1 | inactive; 0
CC(C)C1Cc2c(sc3[nH]c(=S)n(Cc4ccccc4)c(=O)c23)CO1 (stereo not drawn) | inactive; 0
O=S(=O)(c1ccc(-c2nnc(SCc3nnc(-c4ccccc4)o3)o2)cc1)N1CCCC1 | inactive; 0

Compound | outcome
CCn1c(SCC(N)=O)nc2sc3c(c2c1=O)CCCC3 | inactive; 0
O=C(CCc1ccccc1)NNC(=S)NC(=O)c1ccc(Cl)cc1 | active; 1
O=C(COc1ccccc1)NC(=S)Nc1cccc([N+](=O)[O-])c1 | inactive; 0
Oc1ccccc1CNc1ccc(Br)cn1 | active; -1
CC(C)CNC(=S)NC(=O)c1ccc(Cl)cc1Cl | inactive; 0
CCc1nc(SCC(=O)N2CC(=O)Nc3ccccc32)c2c(C)c(C)sc2n1 | inactive; 0
CCOC(=O)c1c2n(c3c(NCc4ccccc4)ncnc13)CCCC2 | inactive; 0
CC1(C)CC(=O)C2=C(C1)OC(/N=C/N1CCOCC1)=C(C#N)C2c1ccccc1 (stereo not drawn) | inactive; 0
Cc1oc(-c2ccccc2)nc1CS(=O)CC(=O)O (stereo not drawn) | inactive; 0
O=C(Nc1nnc(-c2ccccc2Cl)o1)c1nc2ccccc2s1 | active; 1
CCN(CC)C(=O)CSc1nc2ccccc2c(=O)n1-c1ccccc1OC | inactive; 0
CCN(c1ccccc1)S(=O)(=O)c1ccc(NC(=S)NC(=O)c2ccc(Br)o2)cc1 | inactive; 0
CCn1nc(C(=O)OCC(=O)N2CCc3ccccc32)c2ccccc2c1=O | inactive; 0
O=C(NC(=S)N1CCN(c2ccc(Cl)cc2[N+](=O)[O-])CC1)c1ccco1 | inactive; 0
CCCc1cc(-c2n[nH]c(=S)n2C(C)c2ccccc2)cs1 (stereo not drawn) | inactive; 0
CCCCNC(=S)NC(=O)c1ccc(Cl)cc1Cl | inactive; 0
CSc1ccccc1NC(=O)Nc1ccc(Cl)cc1 | inactive; 0
C=COCCNC(=O)Nc1ccc(Cl)c(Cl)c1 | inactive; 4
O=C(NN=C(Cc1ccccc1)Cc1ccccc1)c1ccc(F)cc1 | inactive; 0
COC(=O)c1ccc(-n2c(C)cc(C(=O)CSc3ccc(NC(C)=O)cc3)c2C)cc1 | active; 2
